According to ChEMBL document CHEMBL3856250, “Discovery of 6-Fluoro-5-(R)-(3-(S)-(8-fluoro-1-methyl-2,4-dioxo-1,2-dihydroquinazolin-3(4H)-yl)-2-methylphenyl)-2-(S)-(2-hydroxypropan-2-yl)-2,3,4,9-tetrahydro-1H-carbazole-8-carboxamide (BMS-986142): A Reversible Inhibitor of Bruton's Tyrosine Kinase (BTK) Conformationally Constrained by Two …” (J Med Chem, 2016):
Calls of active or inactive are those of the source. The rule behind the calls is not given here.

Assays:
[1] = molecular target: T1, Tyrosine-protein kinase BTK (Homo sapiens, UniProt Q06187); assay: Inhibition of BTK in human whole blood assessed as suppression of BCR/anti-IgM/IgG-stimulated CD69 surface expression after 18 hrs with agitation by FITC-staining based FACS analysis; assay type: tissue-based
T1 sequence (Q06187 whole entry): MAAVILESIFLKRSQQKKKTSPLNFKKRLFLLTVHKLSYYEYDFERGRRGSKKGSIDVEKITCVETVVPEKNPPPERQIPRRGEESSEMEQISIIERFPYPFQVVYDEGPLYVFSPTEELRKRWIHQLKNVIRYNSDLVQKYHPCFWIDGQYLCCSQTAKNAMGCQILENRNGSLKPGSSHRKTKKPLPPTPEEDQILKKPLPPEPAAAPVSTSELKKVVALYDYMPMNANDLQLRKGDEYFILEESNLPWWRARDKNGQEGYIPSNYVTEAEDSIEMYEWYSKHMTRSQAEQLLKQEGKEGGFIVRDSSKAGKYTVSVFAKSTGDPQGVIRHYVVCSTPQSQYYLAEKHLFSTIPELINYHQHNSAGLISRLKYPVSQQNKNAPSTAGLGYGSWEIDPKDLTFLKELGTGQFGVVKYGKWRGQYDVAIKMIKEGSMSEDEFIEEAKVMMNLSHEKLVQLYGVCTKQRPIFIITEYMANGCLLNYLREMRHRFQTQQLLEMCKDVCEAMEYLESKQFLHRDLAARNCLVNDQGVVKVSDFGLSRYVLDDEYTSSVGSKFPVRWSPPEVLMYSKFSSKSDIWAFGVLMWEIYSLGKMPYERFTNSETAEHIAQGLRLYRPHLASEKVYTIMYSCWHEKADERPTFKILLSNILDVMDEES

[2] = molecular target: T1, Tyrosine-protein kinase BTK; assay: Inhibition of BTK in human Ramos-B cells assessed as suppression of BCR/anti-IgM-stimulated Ca2+ flux after 1 hr incubation in dark by FLIPR1 assay
Homo sapiens [3] = organism: Homo sapiens; assay: Selectivity ratio of IC50 for JAK2 (unknown origin) to IC50 for full length recombinant human His-tagged BTK expressed in baculovirus
[4] = molecular target: T1, Tyrosine-protein kinase BTK
[5] = AUC in mouse at 10 mg/kg; assay type: ADME, organism-based; conditions: in vivo
[6] = Drug metabolism in mouse assessed as metabolite 13c formation at 10 mg/kg, iv or po; assay type: ADME, organism-based; conditions: in vivo
[7] = Cmax in mouse at 10 mg/kg, iv or po; assay type: ADME, organism-based; conditions: in vivo
[8] = Drug level in rat treated with 3-Chloro-4-(R)-(3-(S)-(8-fluoro-1-methyl-2,4-dioxo-1,2-dihydroquinazolin-3(4H)-yl)-2-methylphenyl)-7-(2-hydroxypropan-2-yl)-9H-carbazole-1-carboxamide assessed as compound formation; assay type: ADME; conditions: in vivo
[9] = Drug level in mouse treated with 3-Chloro-4-(R)-(3-(S)-(8-fluoro-1-methyl-2,4-dioxo-1,2-dihydroquinazolin-3(4H)-yl)-2-methylphenyl)-7-(2-hydroxypropan-2-yl)-9H-carbazole-1-carboxamide assessed as compound formation; assay type: ADME; conditions: in vivo
[10] = Drug level in dog treated with 3-Chloro-4-(R)-(3-(S)-(8-fluoro-1-methyl-2,4-dioxo-1,2-dihydroquinazolin-3(4H)-yl)-2-methylphenyl)-7-(2-hydroxypropan-2-yl)-9H-carbazole-1-carboxamide assessed as compound formation; assay type: ADME, Canis lupus familiaris; conditions: in vivo
[11] = Stability in plasma (unknown origin) at 37 degC after 5 days; assay type: ADME, cell-free; conditions: 120 h
[12] = Stability of the compound in methanol at 37 degC after 5 days; assay type: physicochemical; conditions: 120 h
Mus musculus [13] = assay: Anti-autoimmune activity in lupus prone NZB/WF1 mouse model assessed as protection against inflammatory infiltration at 10 mg/kg, po administered qd for 16 weeks; assay type: functional, organism-based
Mus musculus [14] = assay: Anti-autoimmune activity in lupus prone NZB/WF1 mouse model assessed as reduction in immune complex deposits at 10 mg/kg, po administered qd for 16 weeks; assay type: functional, organism-based
Mus musculus [15] = assay: Anti-autoimmune activity in lupus prone NZB/WF1 mouse model assessed as protection against glomerular nephritis at 10 mg/kg, po administered qd for 16 weeks; assay type: functional, organism-based
Mus musculus [16] = assay: Anti-autoimmune activity in lupus prone NZB/WF1 mouse model assessed as protection against tubulo-interstitial nephritis at 10 mg/kg, po administered qd for 16 weeks; assay type: functional, organism-based
[17] = Clearance in mouse at 10 mg/kg, iv or po; assay type: ADME, organism-based; conditions: in vivo
Mus musculus [18] = assay: Antiathritis activity in anticollagen antibody-induced arthritis BALB/c mouse model assessed as reduction in LPS-induced bone resorption in right hind paws at 5 and 20 mg/kg, po qd followed by LPS addition on day 3 measured after 11 days relative to control; assay type: functional, organism-based
Mus musculus [19] = assay: Anti-autoimmune activity in lupus prone NZB/WF1 mouse model assessed as protection against inflammatory infiltration at 30 mg/kg, po administered qd for 16 weeks; assay type: functional, organism-based
Procedure, shortened: (§1)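 Female NZB/WF1 mice, 24 weeks old, were randomized (n = 12 per group) after baseline body weight, proteinuria and serum dsDNA titers were measured. They were dosed by oral gavage once daily for 16 weeks in 80:20 PEG400/water vehicle, with prednisolone 10 mg/kg as the comparator arm. Health was monitored routinely, and weight, proteinuria and anti-dsDNA titers were measured every 3 weeks.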

Mus musculus [20] = assay: Anti-autoimmune activity in lupus prone NZB/WF1 mouse model assessed as protection against tubulo-interstitial nephritis at 30 mg/kg, po administered qd for 16 weeks; assay type: functional, organism-based; procedure, shortened: as §1
Mus musculus [21] = assay: Anti-autoimmune activity in lupus prone NZB/WF1 mouse model assessed as reduction in immune complex deposits at 30 mg/kg, po administered qd for 16 weeks; assay type: functional, organism-based; procedure, shortened: as §1
Mus musculus [22] = assay: Anti-autoimmune activity in lupus prone NZB/WF1 mouse model assessed as protection from disease-related death at 30 mg/kg, po administered qd for 16 weeks; assay type: functional, organism-based; procedure, shortened: as §1
Homo sapiens [23] = organism: Homo sapiens; assay: Inhibition of Na+ channel (unknown origin) at 10 uM at 4 Hz by patch clamp assay
Mus musculus [24] = assay: Anti-autoimmune activity in lupus prone NZB/WF1 mouse model assessed as inhibition of increase in severe proteinuria at 30 mg/kg, po administered qd for 16 weeks; assay type: functional, organism-based; procedure, shortened: as §1
Mus musculus [25] = assay: Antiathritis activity in anticollagen antibody-induced arthritis BALB/c mouse model assessed as reduction in LPS-induced inflammation in right hind paws at 5 and 20 mg/kg, po qd followed by LPS addition on day 3 measured after 11 days relative to control; assay type: functional, organism-based
Mus musculus [26] = assay: Anti-autoimmune activity in lupus prone NZB/WF1 mouse model assessed as protection against glomerular nephritis at 30 mg/kg, po administered qd for 16 weeks; assay type: functional, organism-based; procedure, shortened: as §1
Homo sapiens [27] = organism: Homo sapiens; assay: Inhibition of Ca2+ channel (unknown origin) at 10 uM by patch clamp assay
Homo sapiens [28] = organism: Homo sapiens; assay: Inhibition of Na+ channel (unknown origin) at 10 uM at 1 Hz by patch clamp assay
[29] = Stability of the compound in methanol at 37 degC after 3 days; assay type: physicochemical; conditions: 72 h
[30] = Cmax in mouse at 5 mg/kg; assay type: ADME, organism-based; design: dose 5 mg/kg; conditions: in vivo
[31] = Drug level in cynomolgus monkey plasma treated with 4-(3-(S)-(8-Fluoro-1-methyl-2,4-dioxo-1,2-dihydroquinazolin-3(4H)-yl)-2-methylphenyl)7-(2-hydroxypropan-2-yl)-9H-carbazole-1-carboxamide after 4 hrs by HPLC analysis; assay type: ADME, Macaca fascicularis
Procedure, shortened: (§2)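 Atropisomer distribution was followed in plasma from multiple species incubated at 37 °C over 4 h.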

[32] = Drug level in human plasma treated with 4-(3-(S)-(8-Fluoro-1-methyl-2,4-dioxo-1,2-dihydroquinazolin-3(4H)-yl)-2-methylphenyl)7-(2-hydroxypropan-2-yl)-9H-carbazole-1-carboxamide after 4 hrs by HPLC analysis; assay type: ADME; procedure, shortened: as §2
[33] = Drug metabolism in dog plasma assessed as compound-6 formation after 4 hrs by HPLC analysis; assay type: ADME, cell-free, Canis lupus familiaris; procedure, shortened: as §2
[34] = Drug level in rat plasma treated with 4-(3-(S)-(8-Fluoro-1-methyl-2,4-dioxo-1,2-dihydroquinazolin-3(4H)-yl)-2-methylphenyl)7-(2-hydroxypropan-2-yl)-9H-carbazole-1-carboxamide after 1 hr by HPLC analysis; assay type: ADME; procedure, shortened: as §2
[35] = AUC in mouse at 5 mg/kg; assay type: ADME, organism-based; conditions: in vivo
[36] = Drug metabolism in rat plasma assessed as compound-6 formation after 4 hrs by HPLC analysis; assay type: ADME, cell-free; procedure, shortened: as §2
[37] = Stability of the compound in methanol at 37 degC assessed as kinetic half life; assay type: physicochemical
[38] = Drug metabolism in mouse plasma assessed as compound-6 formation after 4 hrs by HPLC analysis; assay type: ADME, cell-free; procedure, shortened: as §2
[39] = Protein binding in human serum; assay type: ADME; conditions: read-out: PPB (converted)

Structure (SMILES): Cc1c(-c2c(F)cc(C(N)=O)c3[nH]c4c(c23)CC[C@@H](C(C)(C)O)C4)cccc1-n1c(=O)c2cccc(F)c2n(C)c1=O
- IC50 [1]: 150 nM
- IC50 [2]: 36 nM
- Ratio IC50 (Homo sapiens [3]): 910

Structure (SMILES): Cc1c(-c2ccc(C(N)=O)c3[nH]c4c(c23)CC[C@@H](C(C)(C)O)C4)cccc1-n1c(=O)c2cccc(F)c2n(C)c1=O
- IC50 [2]: 190 nM
- IC50 [4]: 11 nM
- Ratio IC50 (Homo sapiens [3]): 180

Structure (SMILES): Cc1c(-c2c(F)cc(C(N)=O)c3[nH]c4c(c23)CC[C@H](C(C)(C)O)C4)cccc1-n1c(=O)c2cccc(F)c2n(C)c1=O [BMS-986142]
- IC50 [2]: 750 nM
- IC50 [4]: 25 nM

Structure (SMILES): Cc1c(-c2c(F)cc(C(N)=O)c3[nH]c4cc(C(C)(C)O)ccc4c23)cccc1-n1c(=O)c2cccc(F)c2n(C)c1=O
- AUC [5]: 28 µM·h
- Drug metabolism [6]: Metabolite_Detected
- Cmax [7]: 5.5 µM

Structure (SMILES): Cc1c(-c2c(Cl)cc(C(N)=O)c3[nH]c4cc(C(C)(C)O)ccc4c23)cccc1-n1c(=O)[nH]c2c(F)cccc2c1=O
- Drug metabolism [8]: Metabolite_Detected
- IC50 [4]: 1.6 nM
- Drug metabolism [9]: Metabolite_Detected
- Drug metabolism [10]: Metabolite_Detected

Structure (SMILES): Cc1c(-c2c(Cl)cc(C(N)=O)c3[nH]c4cc(C(C)(C)O)ccc4c23)cccc1-n1c(=O)c2cccc(F)c2n(C)c1=O
- Stability [11]: Stable
- Stability [12]: Stable
- AUC [5]: 41 µM·h
- Cmax [7]: 4.7 µM

Structure (SMILES): C[C@]12C=CC(=O)C=C1CC[C@@H]1[C@@H]2[C@@H](O)C[C@@]2(C)[C@H]1CC[C@]2(O)C(=O)CO
- Activity (Mus musculus [13]): Active
- Activity (Mus musculus [14]): Active
- Activity (Mus musculus [15]): Active
- Activity (Mus musculus [16]): Active

Structure (SMILES): Cc1cc(C(N)=O)c2[nH]c3cc(C(C)(C)O)ccc3c2c1-c1cccc(-n2c(=O)c3cccc(F)c3n(C)c2=O)c1C
- AUC [5]: 48 µM·h
- IC50 [1]: 240 nM
- IC50 [2]: 17 nM
- IC50 [4]: 0.65 nM
- Cmax [7]: 6.3 µM

Structure (SMILES): Cc1c(-c2c(Cl)cc(C(N)=O)c3[nH]c4c(c23)CC[C@H](C(C)(C)O)C4)cccc1-n1c(=O)c2cccc(F)c2n(C)c1=O
- AUC [5]: 25 µM·h
- CL [17]: 15%
- Cmax [7]: 4.5 µM

Structure (SMILES): Cc1c(-c2c(C#N)cc(C(N)=O)c3[nH]c4cc(C(C)(C)O)ccc4c23)cccc1-n1c(=O)c2cccc(F)c2n(C)c1=O
- AUC [5]: 0.31 µM·h
- IC50 [1]: 120 nM
- IC50 [2]: 6 nM
- Ratio IC50 (Homo sapiens [3]): 7100
- Cmax [7]: 0.12 µM

Structure (SMILES): Cc1c(-c2c(F)cc(C(N)=O)c3[nH]c4c(c23)CC[C@H](C(C)(C)O)C4)cccc1-n1c(=O)c2cccc(F)c2n(C)c1=O (atropisomer R)
- Activity (Mus musculus [18]): Active
- Activity (Mus musculus [19]): Active
- Activity (Mus musculus [20]): Active
- Activity (Mus musculus [21]): Active
- Ratio IC50 (Homo sapiens [3]): > 10000
- Activity (Mus musculus [22]): Active
- inhibition (Homo sapiens [23]): 13%
- inhibition (Mus musculus [24]): Active
- Activity (Mus musculus [25]): Active
- Activity (Mus musculus [26]): Active
- inhibition (Homo sapiens [27]): 40%
- inhibition (Homo sapiens [28]): 10%

Structure (SMILES): Cc1c(-c2ccc(C(N)=O)c3[nH]c4cc(C(C)(C)O)ccc4c23)cccc1-n1c(=O)c2ccccc2n(C)c1=O
- IC50 [1]: 460 nM
- IC50 [4]: 2.6 nM
- Stability [29]: Stable

Structure (SMILES): Cc1c(-c2ccc(C(N)=O)c3[nH]c4c(c23)CC[C@H](C(C)(C)O)C4)cccc1-n1c(=O)c2cccc(F)c2n(C)c1=O
- AUC [5]: 16 µM·h
- IC50 [1]: 380 nM
- IC50 [2]: 63 nM
- IC50 [4]: 2.7 nM
- Ratio IC50 (Homo sapiens [3]): 740
- Cmax [7]: 3.6 µM

Structure (SMILES): Cc1c(-c2ccc(C(N)=O)c3[nH]c4cc(C(C)(C)O)ccc4c23)cccc1-n1cnc2ccccc2c1=O
- AUC [5]: 80 µM·h

Structure (SMILES): Cc1c(-c2ccc(C(N)=O)c3[nH]c4cc(C(C)(C)O)ccc4c23)cccc1-n1c(=O)c2cccc(F)c2n(C)c1=O
- Cmax [30]: 2200 nM
- Drug uptake [31]: Active
- Drug uptake [32]: Active
- Drug metabolism [33]: Metabolite_Notdetected
- Drug uptake [34]: Active
- AUC [35]: 25 µM·h
- Drug metabolism [36]: Metabolite_Notdetected
- half-life [37]: 69 min
- Drug metabolism [38]: Metabolite_Notdetected
- Stability [29]: Stable
- fraction unbound [39]: < 0.01
